# Assay outcomes: PubChem BioAssay, several laboratories
# PDI inh: inhibitors of human protein disulfide isomerase. P07237. PDI insulin aggregation turbidity, A650, 90 min. inhibition, % at 10 µM. hit rate 0.052% among 350,000. AID 588391;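 active = mean inhibition across replicates of 30% or more, whatever share of single replicates reach that level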
# ERp5 inh: blocks human ERp5 reductase activity on insulin; Q15084; ERp5 insulin aggregation, absorbance 650 nm, 90 min; inhibition, % at 9.99 µM; hit rate 0.05% among 350,000; AID 651711;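 active = mean replicate inhibition above about 25%, with every replicate also reaching it, limit read from the data, passing the limit was not always enough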
# Target sequence (Q15084 whole entry, looked up): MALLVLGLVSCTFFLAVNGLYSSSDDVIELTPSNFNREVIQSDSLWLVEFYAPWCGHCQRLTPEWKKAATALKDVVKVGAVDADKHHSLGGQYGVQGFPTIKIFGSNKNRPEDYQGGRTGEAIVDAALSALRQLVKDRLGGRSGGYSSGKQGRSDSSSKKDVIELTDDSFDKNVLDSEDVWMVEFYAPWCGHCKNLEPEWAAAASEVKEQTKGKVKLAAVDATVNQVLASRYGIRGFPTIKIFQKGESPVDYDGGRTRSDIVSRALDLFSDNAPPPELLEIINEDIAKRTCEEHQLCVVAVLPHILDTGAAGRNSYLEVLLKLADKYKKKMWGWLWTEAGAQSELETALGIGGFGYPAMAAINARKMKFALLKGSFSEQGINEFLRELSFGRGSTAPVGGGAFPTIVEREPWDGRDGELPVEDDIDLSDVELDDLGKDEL
# Tb MetRS inh: blocks T. brucei methionyl-tRNA synthetase activity; purified T. brucei MetRS, ATP depletion, Kinase-Glo luminescence; hit rate 0.4% among 360,000; inhibition, % at 11.9 µM;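 active = inhibition above a per-plate cutoff of the control wells' mean inhibition plus 3 SD, cut at about 5.5% in these data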;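 also: 0% = DMSO wells median and 100% = median of wells with control inhibitor compound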
#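 Dosing: 11.9 µM compound single dose, 0.9% DMSO; Assay system: purified T. brucei MetRS enzyme; Measured by: Kinase-Glo luciferase luminescence reporting remaining unconsumed ATP; Schedule: 15 min plus 2 h at 25 °C.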
# * = called active by the depositor; / = not tested or not shown. Rows were chosen to be rich in hits. Some 0.4% of all compounds tested hit in one or more screens of this group.
SMILES,PDI inh,ERp5 inh,Tb MetRS inh
CCC(=O)Nc1ccc2c(c1)C(=O)N(C)[C@@H]1CC[C@@H](CC(=O)NCC3CC3)O[C@@H]1CO2,/,48*,/
COCC(=O)N(C)C[C@H]1Oc2cc(C#CC(C)(C)O)ccc2S(=O)(=O)N([C@@H](C)CO)C[C@@H]1C,/,47*,/
COc1ccc2[nH]c3nc(SC(C)C)nnc3c2c1,6,/,0
COc1ccc(N2C(=O)CC(SCc3ccc(Cl)cc3)C2=O)cc1 (configuration not stated),9,/,0
CC(C)(C)c1ccc(C(=O)NCC(=O)N/N=C/c2cccs2)cc1,-5,-8,-1
O=C(CSCc1ccc(Cl)cc1)Nc1ccccc1O,11,4,1
CN(C1=NC(=O)C(CC(=O)Nc2ccc(Br)cc2)S1)c1ccc(O)cc1 (configuration not stated),61*,/,3
O=C(CCl)Nc1nc(-c2ccco2)c(-c2ccco2)s1,62*,8,1
COc1ccc(-c2cn(CC(=O)N3CCC4(CC3)C(=O)NCN4c3ccccc3)nn2)cc1OC,/,-1,/
CCC(=O)Nc1ccc2c(c1)OC[C@H](C)N(C(=O)CC1CC1)C[C@@H](C)[C@H](OC)CN(C)C2=O,/,-3,/
c1ccc(CCCNc2ncnc3nc[nH]c23)cc1,-9,-2,0
CCOc1ccc(CCN2C(=O)C(=O)N([C@@H](CC(C)C)CN3CCC[C@H]3CN3C(=O)C(=O)NC[C@@H]3Cc3ccccc3)C[C@@H]2Cc2ccc(O)cc2)cc1,/,-4,-1
Cc1cc(C)cc(OCC(=O)Nc2ccccc2C(=O)N2CCOCC2)c1,37*,1,0
Cc1ccccc1Oc1cc(NC(=O)CCCn2nc(C)c([N+](=O)[O-])c2C)cc([N+](=O)[O-])c1,-10,/,-1
COCC#Cc1cnc2c(c1)C(=O)N([C@H](C)CO)C[C@H](C)[C@H](CN(C)C(=O)c1ccc3c(c1)OCO3)O2,/,-2,/
C[C@H]1CN([C@@H](C)CO)C(=O)c2cc(N(C)C)ccc2O[C@@H]1CN(C)C(=O)NC1CCCCC1,/,-4,/
CN1C(=O)c2cc(NC(=O)C3CCCCC3)ccc2OC[C@@H]2O[C@@H](CC(=O)NC3CCCC3)CC[C@H]21,/,31*,/
Cc1ccc(OCCSc2nc3ncnc(N)c3[nH]2)cc1,7,0,1
COCC(=O)N1C[C@@H]2[C@H](c3ccccc31)[C@H](CO)N2Cc1ccc(OC)cc1,/,0,/
COc1ccc(S(=O)(=O)Nc2ccc3c(c2)C(=O)N([C@H](C)CO)C[C@H](C)[C@@H](CN(C)C(=O)Nc2ccccc2)O3)cc1,-2,0,0
CCc1csc(CCNC(=O)C2CCC(=O)N(CCc3cccc(F)c3)C2)n1 (configuration not stated),7,28*,0
CCC(=O)Nc1ccc2c(c1)OC[C@H](C)N(Cc1cccnc1)C[C@H](C)[C@H](OC)CN(C)C2=O,/,29*,/
Cc1ccc(S(=O)(=O)N(C)C[C@H]2Oc3c(NS(=O)(=O)c4c(C)noc4C)cccc3C(=O)N([C@H](C)CO)C[C@H]2C)cc1,/,-1,/
O=C(CC1SC(=Nc2ccccc2)N(CCCO)C1=O)Nc1ccc(Cl)cc1 (configuration not stated),-2,/,14*
CCC(=O)N1[C@@H](CO)[C@@H](c2ccc(-c3ccccc3OC)cc2)C12CN(C(C)=O)C2,/,8,/
SMILES,PDI inh,ERp5 inh,Tb MetRS inh
Cc1ccc(NC(=O)CCC(=O)N/N=C/c2ccccc2O)cc1,-1,0,-1
COc1ccc(CNc2nc3ccccc3n2C)c(O)c1,7,-8,3
CCCNC(=O)N(C)C[C@H]1N[C@@H](CO)[C@@H]1c1ccc(C2=CCCCC2)cc1,/,3,/
Cc1nc2ncccn2c1-c1csc(Nc2ccc(O)cc2)n1,53*,-6,1
Cc1ccc(C)c(NS(=O)(=O)c2c(C)nn(C)c2C)c1,37*,/,-1
COc1cccc(-c2ccc3c(c2)[C@@H]2[C@@H](CCN2S(=O)(=O)c2ccccc2F)[C@@H](CO)N3C)c1,/,1,/
C[C@@H]1CN([C@@H](C)CO)C(=O)Cc2cc(NC(=O)Cc3ccccc3)ccc2O[C@@H]1CN(C)C(=O)Nc1ccc(C(F)(F)F)cc1,/,37*,/
C[C@@H]1CN([C@H](C)CO)C(=O)Cc2cc(NC(=O)Cc3ccccc3)ccc2O[C@@H]1CN(C)Cc1ccc(C(=O)Nc2ccccc2N)cc1,/,7,/
Cc1nc(CCNC(=O)C2CCC(=O)N(CCc3cccc(F)c3)C2)sc1C (configuration not stated),-11,-1,0
Cc1noc(C)c1S(=O)(=O)Nc1ccc2c(c1)CC(=O)N([C@@H](C)CO)C[C@H](C)[C@@H](CN(C)CC1CC1)O2,/,-2,/
CNC[C@H]1OCCCC[C@@H](C)Oc2ccc(NC(=O)Nc3ccccc3)cc2C(=O)N([C@@H](C)CO)C[C@@H]1C,/,3,/
C[C@@H]1CN([C@H](C)CO)S(=O)(=O)c2ccc(C#CC3CC3)cc2O[C@@H]1CN(C)C(=O)c1ccccc1,/,-3,/
C[C@@H]1CN([C@@H](C)CO)C(=O)c2cc(NC(=O)Nc3ccc(F)cc3)ccc2O[C@@H](C)CCCCO[C@H]1CN(C)S(=O)(=O)c1cn(C)cn1,/,0,/
CCC(=O)N(C)C[C@H]1Oc2cc(-c3ccc(C#N)cc3)ccc2S(=O)(=O)N([C@@H](C)CO)C[C@@H]1C,/,85*,/
COCC#Cc1ccc2c(c1)O[C@H](CN(C)C(=O)C1CC1)[C@H](C)CN([C@H](C)CO)S2(=O)=O,/,6,/
CCC(=O)Nc1ccc2c(c1)C(=O)N(C)[C@@H]1CC[C@H](CC(=O)NCC3CCCCC3)O[C@H]1CO2,/,4,/
O=C1NC[C@H](Cc2ccccc2)N(C[C@H]2CCCN2C[C@H](Cc2ccccc2)N2C[C@H](Cc3ccc(O)cc3)N(CCc3ccccc3)C(=O)C2=O)C1=O,42*,-4,1
CCN1[C@@H]2c3ccc(-c4ccccc4)c(=O)n3C[C@@H]2[C@@H](CO)[C@@H]1C(=O)NCC(F)(F)F,/,37*,/
COc1ccc(S(=O)(=O)Nc2ccc3c(c2)C(=O)N([C@H](C)CO)C[C@H](C)[C@H](CN(C)C(=O)Nc2ccccc2)O3)cc1,/,29*,/
C[C@H](NC(=O)C[C@H]1CC[C@@H](NC(=O)CN2CCOCC2)[C@@H](CO)O1)c1ccccc1,/,-2,/
C[C@H](CO)N1C[C@H](C)[C@@H](CN(C)C(=O)Cc2ccccc2)Oc2cc(C#CC3(O)CCCC3)ccc2S1(=O)=O,/,5,/
COc1ccc(NC(=O)N(C)C[C@H]2Oc3ccc(NS(=O)(=O)c4ccccc4)cc3C(=O)N([C@@H](C)CO)C[C@@H]2C)cc1,/,33*,/
Cc1ccc(NC(=O)NNS(=O)(=O)c2ccc(Br)cc2)cc1,9,/,1
CSc1ccc(S(=O)(=O)NCc2ccc(Cl)cc2Cl)cc1,6,/,7.5*
COc1ccccc1C1CC(=O)NC(SCC(=O)Nc2ccccc2)=C1C#N (configuration not stated),-10,-1,1
